Data taken from ChEMBL document CHEMBL4513216, “Probing the Open Global Health Chemical Diversity Library for Multistage-Active Starting Points for Next-Generation Antimalarials” (ACS Infect Dis, 2020).

Assay: Toxicity liver stage against HepG2, at 10uM
Format: cell-based
Parameters: test concentration 10 uM, cell line HepG2-A16-CD81EGFP
Conditions: human, HepG2-A16-CD81EGFP cells; read-out: INHIBITION
Method in brief: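 Uninfected HepG2-A16-CD81EGFP cells, 3 × 10^3 per well, 1536-well, plated on prespotted compound at 10 μM final, parasite-free screening media added to match infected plates; puromycin 10 μM positive, DMSO 0.5% negative; run in parallel with 48 h PbLuc assay at 37 °C, 5% CO2; viability by CellTiter-Glo luminescence, normalized to controls.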

Compound | cytotoxicity at 10 µM [%]
COc1cccc(CNC(=O)CCC2=Nc3ccccc3S(=O)(=O)N2)c1 | 4.19
O=C(Nc1ncc[nH]1)c1cc(-c2cccnc2)n[nH]1 | 5.69
CCOC(=O)c1cc2n(n1)CCCO2 | 3.86
O=C(CSC1=NS(=O)(=O)c2cc(F)ccc2N1)Nc1ccc(Cl)c(Cl)c1 | 11.5
CCCS(=O)(=O)NCc1nc(C)cc(N2CCCC2)n1 | 8.09
COC(=O)CCC(=O)N1CCc2nc(C(=O)N3CCCCC3)sc2CC1 | 15.4
CCOCC1CN(C(=O)[C@H]2CCCO2)Cc2nnn(CC3CC3)c21 (stereo not given in full) | -1.99
Cc1nc(-c2cnn(C)c2)nc2c1CN(C(=O)c1ccc[nH]1)CC2 | 13
CCn1nnc2c1C(COCCN(C)C)CN(c1nncs1)C2 (stereo not given) | 1.52
Cc1ccc(N2CC[C@@H]3[C@@H](CO[C@H]3CNC(=O)c3ccco3)C2)nn1 | 9.43
Cc1noc([C@@]23CCO[C@@H]2CCN(C(=O)c2cc(C)c(C)s2)C3)n1 | 8.73
COCCN1C(=O)[C@]2(CC[C@@H]3CN(C(=O)NC(C)C)C[C@@H]32)N=C1C | -57.5
Cc1ccsc1C(=O)N1CCC2(CC(C(=O)N(C)C(C)C)=NO2)C1 (stereo not given) | -126
COCC(=O)N1CCCn2c(CN3CCCC3)nnc2C1 | -130
O=S(=O)(C1CC1)N1CCC2(COCc3cnc(NCC4CC4)nc32)C1 (stereo not given) | 6.38
Cc1nc(C#N)c(N2CCC(c3nc(-c4ccccc4)no3)CC2)o1 | -7.41
Cc1ccc2c(c1)C1(CC2)CCN(c2nncs2)CC1 | 9.43
Cc1nc(NCc2ccccn2)c2c(n1)c(C)nn2C | -1.02
COc1cc2cc(C(=O)NCC(=O)O)n(C)c2c(OC)c1OC | -77.3
COc1ccccc1C(=O)Nc1c(F)c(C(=O)NCCC(C)C)nn1C | -11.1
Cc1nn(C)c2c(NCc3ccc(F)cc3)nc(C3CC3)nc12 | 0.107
CCc1cc(=O)n(CC(=O)N2CCC(C)CC2)c(-c2ccccc2)n1 | 10.8

Compound | cytotoxicity at 10 µM [%]
Cc1c(CNS(=O)(=O)c2cccc(COC(C)C)c2)cnn1C | 6.14
Fc1ccc(Nc2ccc(C3CCN(Cc4ncc[nH]4)CC3)nc2)nc1 | -1.85
O=C(O)c1ccccc1-c1ccc(CNC(=O)C2CCOCC2)cc1 | 1.33
CCCn1ncc(CN2C[C@@H]3CCCN3C[C@H]2Cc2ccccc2)c1C | -16.3
Cc1ccc(C(=O)N2CCc3nc4c(C)csc4c(=O)n3CC2)cn1 | -7.33
COCc1cc(O)nc(C2CCCN(Cc3cccc(OC)c3)C2)n1 (stereo not given) | 4.97
CCOC(=O)CCN(Cc1cccnc1)C(=O)c1cc(Cl)c[nH]1 | -1.24
CCN(CC)S(=O)(=O)CC(=O)N1CCc2ccc(C)cc21 | -5.77
N#CC1(C(=O)N2CCOC(c3ccc(Cl)cc3)C2)CCCC1 (stereo not given) | 1.36
COc1ccccc1CC(C)(C)C(=O)NCC(=O)Nc1cccnc1 | 9.21
CN(C)C(=O)CCC[S+]([O-])Cc1cc(Cl)ccc1Cl (stereo not given) | 12.5
CN(C)C(=O)CCC[S+]([O-])Cc1ccc(Cl)c(Cl)c1 (stereo not given) | 12.4
CC(=O)NCC1CCN(Cc2nc(C3CC3)no2)CC1 | -4.12
Cc1nsc(N2CCN(Cc3cccc(F)c3)CC2)n1 | 2.74
CN(Cc1ccccc1CNC(=O)C1CNC(=O)N1)C1CCCCC1 (stereo not given) | 5.09
Cn1cccc(NC(=O)NCCc2cccc(O)c2)c1=O | -43.6
CCc1ncnc(N2CCOCC2C2CC2)c1F (stereo not given) | -6.62
CCn1cnnc1CNC(=O)NCC(C(C)C)N1CCOCC1 (stereo not given) | 13.5
CC(C(N)=O)N(C)Cc1ccccc1C(F)(F)F (stereo not given) | -5.54
Cc1cccc(CSc2nnc(C)n2CC(N)=O)c1 | -4.46
NC(=O)Nc1ccc(C(=O)NCCn2cccc2)cc1 | -1.23
C=C(C)CN1CCC(NC(=O)NCCc2cccc(C(N)=O)c2)CC1 | 11.4

Compound | cytotoxicity at 10 µM [%]
CCOCC(=O)NC1(c2cccc(Cl)c2)CC1 | 3
CSc1ccc(CN(C)Cc2noc(C(C)(C)C)n2)cc1 | -8.58
Cc1cccc(C2(NC(=O)CCCn3cncn3)CCCC2)c1 | 15
Cc1cc(=O)n2ncnc2n1CC(O)c1ccc(F)cc1F (stereo not given) | -1.2
CN(Cc1nnc(C2CC2)o1)C1CCN(CCc2cccs2)C1 (stereo not given) | -2.01
CCOc1ncccc1NC(=O)Nc1c(C)nn(C(C)C)c1C | 17.8
CCNC(=O)N1CCC(NC(=O)NCCc2cc(F)cc(F)c2)C1 (stereo not given) | -43.4
CC(C)(C)c1nc(CN2CCCC2c2nnc3ccccn23)no1 (stereo not given) | -1.99
Cc1ccsc1CNC(=O)c1ccc(N2CCOC2=O)cc1 | 22.2
Cc1nc(C(=O)N2CC(C)Sc3ccccc32)cs1 (stereo not given) | -3.71
CC(C)C(=O)NCCNC(=O)C12CCC(=O)N1c1cc(Cl)ccc1S2 (stereo not given) | 15.3
NS(=O)(=O)CCNC(=O)c1nnn(-c2ccccc2)c1C1CC1 | -12.2
CCc1nc(CCNC(=O)C2CCOC2)sc1C (stereo not given) | -20.4
CC(C)(C)c1nc(CN2CCC(c3nc4cc(Cl)ccc4o3)CC2)no1 | 3.9
CC(C)n1c2ccccc2c2c1cc(C(=O)O)n2C(=O)N(C)C | -94.3
Cc1csc(CN2C[C@@H]3CN(C)CCO[C@@H]3C2)n1 | -105
O=C(CC1CC2(CCNCC2)c2ccccc21)NCC1CC1 (stereo not given) | -118
CS(=O)(=O)NC[C@]12COC[C@H]1CN(C(=O)C1CC(F)(F)C1)C2 | -95.5
Cc1ccc(CN2CCC3(CC(C(=O)NC4CCC4)=NO3)C2)o1 (stereo not given) | -97.5
Cc1ccoc1C(=O)N1C[C@@H](OCC2CCOCC2)[C@H]2OCCC[C@H]21 | 4.11
Cn1cccc1C(=O)N1CCCC2(CCCN2Cc2cccnc2)C1 (stereo not given) | 2.88
Cc1cc(N2CCC3(CCCN(CCO)C3=O)C2)nc2ccccc12 (stereo not given) | 3.69

Compound | cytotoxicity at 10 µM [%]
COCCC(=O)N1CCCC(CCC(=O)Nc2ccc(Cl)cc2)C1 (stereo not given) | 6.48
COc1cccc2c(=O)n(C3CCNCC3)cnc12 | -53.4
Cc1cc2n(n1)CCN(c1nc(N(C)C)nc3c1CCNC3)C2 | 0.94
CCn1ccnc1CN(C)c1cc(N(C)C)ncn1 | -42.1
CCCn1ncc(CN(CCN(C)C)Cc2ccsc2)c1C | 12.2
CCCN1CCC(CC(=O)N2CC(C)(C)[C@@](C)(O)C2)CC1 | 2.65
Cc1ncsc1CCN(C)Cc1ccc(CO)o1 | -15.3
CCc1cc(N(C)Cc2noc(CC(C)C)n2)ncn1 | 7.18
CCNC(=O)C1CCN(Cc2ccc(C(=O)Nc3nnc(C)s3)cc2)C1 (stereo not given) | -0.834
CCN1CCCC(C)(C(=O)NCc2nncn2CCc2ccccc2)C1 (stereo not given) | -10.2
Cc1cc(CN2CCCC(CNC(=O)Cn3cccn3)C2)oc1C (stereo not given) | 6.2
COc1ccc(CN(C)C2CSCCSC2)c2cccnc12 | 31.7
COCCC1(C(=O)O)CCCN(Cc2cc3c(cc2C)OCO3)C1 (stereo not given) | -2.37
CN1CCN(c2cnn(CCn3cccn3)c(=O)c2)CC1 | -47.4
COc1ccc2c(c1)OCC(Cc1ccc(C)nc1N)C2 (stereo not given) | -2.57
c1cncc(NCCNC2CSCCSC2)c1 | 15.8
Cc1cc2c(c(-c3cncc(C(=O)N4CCCC4)n3)c1)OC(CN)C2 (stereo not given) | -45.7
Cc1cc(CN(C)Cc2csc(-c3cccs3)n2)n[nH]1 | -4.14
COCCN(C)C[C@@H]1CN(C(=O)c2ccc(=O)n(C)c2)C[C@@H]1CO | -11.1
CC(c1ccon1)N(C)C(=O)C1CCN(C(=O)C2CCC2)CC1 (stereo not given) | 7.13
COc1cccc(Cl)c1C(C(=O)O)N(C)Cc1c(C)n[nH]c1C (stereo not given) | -1.89
Cn1c(-c2cc3n(n2)CCCN(CC(=O)O)C3)nc2ccccc21 | 2.68

Compound | cytotoxicity at 10 µM [%]
O=C1N(CCC2CCCCC2)CCCC1(O)CNCCc1ccccc1 (stereo not given) | -8.92
COc1cccc(-c2nccnc2C2CCN(C(C)=O)CC2)c1 | 1.47
CCN1CCN(c2ncc(-c3cc(C)no3)c(-c3ccc(C)s3)n2)CC1 | 2.44
Cc1csc2nc3n(c(=O)c12)CCN(C(=O)c1ccncc1)CC3 | -2.65
CN(Cc1cccnc1)C1CCCN(Cc2noc(C3CC3)n2)C1 (stereo not given) | -4.95
c1ccc(-n2ncc(CNCC3CCCN3c3cccnn3)n2)cc1 (stereo not given) | -6.71
NC(=O)C1CN(C(=O)Nc2ccccc2-c2cccs2)CCO1 (stereo not given) | -4.84
CC(C)C(C(=O)N1CCC(Nc2cccnn2)CC1)n1cncn1 (stereo not given) | -4.35
Cc1nc2c(c(NC3CC3)n1)CCN(C(=O)CCO)CC2 | -68.3
COCC1CN(CC2CC2)Cc2nn(CC3CC3)cc21 (stereo not given) | -71.4
CCC(C)S(=O)(=O)N1CCc2nc(C3CCNCC3)ncc2C1 (stereo not given) | -10.7
N#Cc1ccc(CN2CC3(CCCCN3c3cccnc3)CC2=O)cc1 (stereo not given) | 0.995
COC1COC2(CCN(Cc3ccc4ccccc4n3)CC2)C1 (stereo not given) | 5.05
N#Cc1cccc(CN2CC3(CCCCN3c3cccnc3)CC2=O)c1 (stereo not given) | -7.27
CS(=O)(=O)N1CCOCC2(CCN(Cc3ccc[nH]3)CC2)C1 | -7.02
CS(=O)(=O)N1CCOCC2(CN(Cc3ccc(F)cc3)CCO2)C1 (stereo not given) | 1.42
c1cncc(-c2ccc3c(c2)CCC32CCN(Cc3nccs3)CC2)c1 | 36
Cn1cc(N2CC3(COCCN(Cc4nccs4)C3)OCC2=O)cn1 (stereo not given) | -79.9
O=C1CCCN1CC1CN(CC2CCOCC2)Cc2nccn2C1 (stereo not given) | 1.65
COc1ccc(CN2CCc3ncnc(OC(C)C)c3CC2)cc1 | -1.99
Cc1nc(CN2C(=O)C[C@H]3[C@H]2CCN3CC2CCOC2)cs1 (stereo not given in full) | -151
O=C(NCCc1ccccc1)N1C[C@@H]2C[C@H](C(=O)N3CCCC3)[C@H](C1)O2 | 6.95
